Activity calls are given as the source filed them. The rule behind the calls is not given here.
Experiments:
A549 [1] = experiment: Cell cycle arrest in human A549 cells assessed as accumulation at G2/M phase at 1 uM after 48 hrs by propidium iodide staining-based flow cytometric analysis relative to control; type: functional
Summary of the method: (§1)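 A549 cells treated 48 h (5 μM test agents; 1 μM standard), trypsin-EDTA harvest, PBS wash, fixed in ice-cold 70% ethanol at 4 °C for 30 min, then stained 30 min at room temperature in the dark with propidium iodide/trisodium citrate/Triton X-100 solution. DNA content by flow cytometry; G2/M fraction compared with untreated control.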

A549 [2] = experiment: Inhibition of alpha-tubulin in human A549 cells assessed as ratio of free to polymerized tubulin at 1 uM after 24 hrs by densitometric analysis relative to control; type: cell-based
Summary of the method: (§2)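 A549 cells exposed 24 h (5 μM test agents; 1 μM nocodazole or taxol). Spun 15000g, 30 min, 22 °C to give soluble and polymerized fractions. α-Tubulin Western blot; band densitometry as soluble/polymerized ratio.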

Bos taurus = species on record: Bos taurus; experiment: Inhibition of bovine tubulin polymerization after 1 hr at 1 min interval by fluorescence assay
Summary of the method: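 Bovine brain tubulin, 2 mg/mL, in PEM buffer (80 mM PIPES, 0.5 mM EGTA, 2 mM MgCl2, pH 6.9) with fluorescent reporter, compounds at 3 μM, 37 °C. Reaction started by adding 1 mM GTP. Polymerization followed as fluorescence gain (ex 360/em 420 nm), read every 1 min for 1 h. Nocodazole as positive control.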

A549 [3] = experiment: Cell cycle arrest in human A549 cells assessed as accumulation at G2/M phase at 5 uM after 48 hrs by propidium iodide staining-based flow cytometric analysis; type: functional; summary of the method: as §1
A2780 = experiment: Growth inhibition of human A2780 cells by SRB assay; type: functional
A549 [4] = experiment: Growth inhibition of human A549 cells by SRB assay; type: functional
COLO 205 = experiment: Growth inhibition of human COLO205 cells by SRB assay; type: functional
MCF7 = experiment: Growth inhibition of human MCF7 cells by SRB assay; type: functional
[5] = Growth inhibition of human Gurav cells by SRB assay; type: functional
SiHa = experiment: Growth inhibition of human SiHa cells by SRB assay; type: functional
[6] = Growth inhibition of human DWD cells by SRB assay; type: functional
HOP-62 = experiment: Growth inhibition of human HOP62 cells by SRB assay; type: functional
A549 [7] = experiment: Inhibition of alpha-tubulin in human A549 cells assessed as ratio of free to polymerized tubulin at 5 uM after 24 hrs by densitometric analysis relative to control; type: cell-based; summary of the method: as §2
ZR-75-1 = experiment: Growth inhibition of human ZR-75-1 cells by SRB assay; type: functional
KB = experiment: Growth inhibition of human KB cells by SRB assay; type: functional
PC-3 = experiment: Growth inhibition of human PC3 cells by SRB assay; type: functional

Structure (SMILES) | inhibition (Bos taurus) | GI50 (A2780) | GI50 (A549 [4]) | GI50 (COLO 205) | GI50 (MCF7) | GI50 (KB) | GI50 (PC-3) | Activity (A549 [1]) | fold change (FC) (A549 [2]) | Activity (A549 [3]) | GI50 [5] | GI50 (SiHa) | GI50 [6] | GI50 (HOP-62) | fold change (FC) (A549 [7]) | GI50 (ZR-75-1)
COc1cc(-c2ccc(-c3ccc(-c4nc5c(O)cccc5[nH]4)cc3)cc2)cc(OC)c1OC | 98.3% | 0.17 µM | < 0.1 µM | 0.19 µM | < 0.1 µM | 2.11 µM | 0.17 µM | – | – | Active | 0.17 µM | 0.17 µM | 0.19 µM | 0.19 µM | 1.4 | 0.19 µM
CC(=O)O[C@H]1C(=O)[C@@]2(C)[C@H]([C@H](OC(=O)c3ccccc3)[C@]3(O)C[C@H](OC(=O)[C@H](O)[C@@H](NC(=O)c4ccccc4)c4ccccc4)C(C)=C1C3(C)C)[C@]1(OC(C)=O)CO[C@@H]1C[C@@H]2O | – | – | – | – | – | – | – | – | 0.5 | – | – | – | – | – | – | –
Oc1ccc(-c2ccc(-c3ccc(-c4nc5c(O)cccc5[nH]4)cc3)cc2)cc1 | 36.3% | 2.92 µM | 0.17 µM | 2.6 µM | 0.19 µM | 3.19 µM | 0.19 µM | – | – | Active | 0.19 µM | 2.41 µM | 2.7 µM | 2.41 µM | 1.1 | 2.65 µM
Cc1ccc2[nH]c(-c3ccc(-c4ccc(-c5ccc(F)cc5)cc4)cc3)nc2c1 | – | 24.6 µM | 6.03 µM | 100 µM | 30.2 µM | 24.9 µM | 100 µM | – | – | – | 16.5 µM | 41 µM | 33.1 µM | 33.5 µM | – | 35 µM
COc1ccc(-c2ccc(-c3ccc(-c4nc5c(O)cccc5[nH]4)cc3)cc2)cc1 | – | 8.64 µM | 7.69 µM | 1.63 µM | 3.11 µM | 4.9 µM | 6.61 µM | – | – | – | 6.63 µM | 4.8 µM | 6.4 µM | 3.21 µM | – | 8.2 µM
COc1ccc(-c2ccc(-c3ccc(-c4nc5cc(C)ccc5[nH]4)cc3)cc2)cc1 | – | 2.11 µM | 6.33 µM | 100 µM | 3.11 µM | 28.3 µM | 100 µM | – | – | – | 9.27 µM | 21.2 µM | 100 µM | 36.3 µM | – | 41.1 µM
Oc1cccc2[nH]c(-c3ccc(-c4ccc(-c5ccc(F)cc5)cc4)cc3)nc12 | – | 41.2 µM | 0.17 µM | 1.22 µM | 3.01 µM | 6.92 µM | 15.3 µM | – | – | – | 2.86 µM | 9.1 µM | 22.2 µM | 8.31 µM | – | 6.32 µM
Clc1cccc(-c2ccc(-c3ccc(-c4nc5ccccc5[nH]4)cc3)cc2)c1 | – | 31.1 µM | 31.1 µM | 100 µM | 36.3 µM | 32.3 µM | 33.7 µM | – | – | – | 2.19 µM | 100 µM | 100 µM | 100 µM | – | 41.2 µM

The next lines start with results.

inhibition (Bos taurus) | GI50 (A2780) | GI50 (A549 [4]) | GI50 (COLO 205) | GI50 (MCF7) | GI50 (KB) | GI50 (PC-3) | Structure (SMILES) | Activity (A549 [1]) | fold change (FC) (A549 [2]) | Activity (A549 [3]) | GI50 [5] | GI50 (SiHa) | GI50 [6] | GI50 (HOP-62) | fold change (FC) (A549 [7]) | GI50 (ZR-75-1)
58.9% | – | – | – | – | – | – | COC(=O)Nc1nc2cc(C(=O)c3cccs3)ccc2[nH]1 | Active | 1.5 | – | – | – | – | – | – | –
48.8% | 0.19 µM | < 0.1 µM | 0.19 µM | 0.17 µM | 2.11 µM | 0.18 µM | COc1cc(-c2ccc(-c3ccc(-c4nc5cc(C)ccc5[nH]4)cc3)cc2)cc(OC)c1OC | – | – | Active | 0.17 µM | 0.17 µM | 0.17 µM | 2.37 µM | 1.3 | 0.19 µM
– | 21.6 µM | 7.6 µM | 41.2 µM | 7.6 µM | 9.25 µM | 47.1 µM | COc1ccc(-c2ccc(-c3ccc(-c4nc5ccccc5[nH]4)cc3)cc2)cc1OC | – | – | – | 9.23 µM | 6.2 µM | 42.1 µM | 4.2 µM | – | 39.7 µM
– | 41.2 µM | 3.63 µM | 2.56 µM | 31.6 µM | 32.1 µM | 100 µM | Cc1ccc2[nH]c(-c3ccc(-c4ccc(-c5ccccc5)cc4)cc3)nc2c1 | – | – | – | 3.31 µM | 35.2 µM | 28.3 µM | 39.3 µM | – | 27.4 µM
– | 6.1 µM | 3.61 µM | 3.41 µM | 2.31 µM | 4.32 µM | 2.26 µM | Oc1cccc2[nH]c(-c3ccc(-c4ccc(-c5ccc(C(F)(F)F)cc5)cc4)cc3)nc12 | – | – | – | 3.19 µM | 3.72 µM | 3.18 µM | 3.2 µM | – | 5.11 µM
